What all share (assay type): functional
Test [1] relates to Pseudomonas aeruginosa. Nature of the test: Bactericidal activity against Pseudomonas aeruginosa ATCC 27853. Particulars: read-out: MBC99.9. In short, it runs like this:
(§1)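 MBC from MIC plates at end point: 50 μL from each well with no visible growth plated on tryptic soy agar and counted. MBC taken as lowest concentration giving ≥99.9% fall in viable count relative to initial inoculum. Three independent experiments, one replicate each.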

Test [2] relates to Acinetobacter baumannii. Nature of the test: Antibacterial activity against Acinetobacter baumannii ATCC 19606 after 18 to 20 hrs by broth microdilution method. Particulars: ATCC 19606 = CIP 70.34 = JCM 6841. For orientation: Broth dilution looks for growth in wells or tubes with falling amounts of substance.
Test [3] relates to Staphylococcus aureus. Nature of the test: Antibacterial activity against methicillin-resistant Staphylococcus aureus ATCC 43300 after 18 to 20 hrs by broth microdilution method. In short, it runs like this:
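Broth microdilution in tryptic soy broth: 2-fold dilutions mixed 1:1 with ~1.5 × 10^5 CFU/mL bacterial suspension in TSB, final 0.5–32 μg/mL, 37 °C for 18–20 h. MIC = lowest concentration with no visible growth. At least three independent experiments, one replicate each.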

Test [4] deals with Acinetobacter baumannii. Nature of the test: Bactericidal activity against Acinetobacter baumannii ATCC 19606. Particulars: ATCC 19606 = CIP 70.34 = JCM 6841, read-out: MBC99.9. In short, it runs like this:
as §1

Test [5] relates to Escherichia coli. Nature of the test: Antibacterial activity against Escherichia coli ATCC 25922 after 18 to 20 hrs in presence of 95% serum by broth microdilution method. In short, it runs like this: (§2)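 Same microdilution with human serum as medium: compound 2-fold diluted in 100% serum, mixed 1:1 with 90% serum holding ~1.5 × 10^5 CFU/mL, giving 95% serum and final 0.5–64 μg/mL. MIC read as no visible growth after incubation as for the broth test.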

The subject of test [6] is Enterococcus faecium. As to the kind of experiment: Bactericidal activity against Enterococcus faecium ATCC 19434. Particulars: read-out: MBC99.9. In short, it runs like this:
as §1

Test [7] deals with Staphylococcus aureus. As to the kind of experiment: Bactericidal activity against methicillin-resistant Staphylococcus aureus ATCC 43300. The settings on record: read-out: MBC99.9. In short, it runs like this: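 MBC taken at the end of the MIC test: 50 μL from each well without visible growth plated on tryptic soy agar. MBC = lowest concentration giving ≥99.9% reduction in viable cells relative to the initial inoculum. Three independent experiments, one replicate each.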

Test [8] deals with Klebsiella pneumoniae. As to the kind of experiment: Bactericidal activity against Klebsiella pneumoniae ATCC 13883. The settings on record: read-out: MBC99.9. In short, it runs like this:
as §1

The test system of test [9] is Klebsiella pneumoniae. As to the kind of experiment: Antibacterial activity against Klebsiella pneumoniae ATCC 13883 after 18 to 20 hrs by broth microdilution method.
The subject of test [10] is Staphylococcus aureus. As to the kind of experiment: Antibacterial activity against Staphylococcus aureus ATCC 29213 after 18 to 20 hrs in presence of 95% serum by broth microdilution method. In short, it runs like this:
as §2

In test [11] the test system is Enterococcus faecium. As to the kind of experiment: Antibacterial activity against Enterococcus faecium ATCC 19434 after 18 to 20 hrs by broth microdilution method. In short, it runs like this:
(§3)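 Broth microdilution in tryptic soy broth: 2-fold dilutions mixed 1:1 with ~1.5 × 10^5 CFU/mL inoculum, final 0.5–32 μg/mL; 37 °C, 18–20 h. MIC taken as lowest concentration giving no visible growth. At least three independent experiments, one replicate each.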

In test [12] the test system is Escherichia coli. As to the kind of experiment: Antibacterial activity against Escherichia coli ATCC 25922 after 18 to 20 hrs by broth microdilution method. In short, it runs like this: as §3
Test [13] concerns Staphylococcus aureus. Nature of the test: Bactericidal activity against Staphylococcus aureus ATCC 29213. Particulars: read-out: MBC99.9. In short, it runs like this:
as §1

Test [14] deals with Pseudomonas aeruginosa. As to the kind of experiment: Antibacterial activity against Pseudomonas aeruginosa ATCC 27853 after 18 to 20 hrs by broth microdilution method. In short, it runs like this: as §3
Test [15] has as its system Escherichia coli. Nature of the test: Bactericidal activity against Escherichia coli ATCC 25922. Particulars: read-out: MBC99.9. In short, it runs like this: as §1
The subject of test [16] is Staphylococcus aureus. Nature of the test: Antibacterial activity against Staphylococcus aureus ATCC 29213 after 18 to 20 hrs by broth microdilution method. In short, it runs like this: as §3
For test [17], the system named is Pseudomonas aeruginosa. Nature of the test: Bactericidal activity against Pseudomonas aeruginosa ATCC 27853 after 60 mins in presence of LPS. In short, it runs like this: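 P. aeruginosa at ~10^6 CFU/mL in TSB with E. coli O111:B4 LPS (final 10, 25, 50 or 100 μg/mL), then compound at final 16 μg/mL. Incubated 37 °C, 200 rpm, 60 min; survivors counted on TSA. Three independent experiments, one replicate each.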

Test [18] concerns Escherichia coli. Nature of the test: Antibacterial activity against Escherichia coli ATCC 25922 in presence of 100% serum measured immediately post compound addition in serum by broth microdilution method. In short, it runs like this:
(§4)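 Serum stability: compound added to 100% human serum at final 64 μg/mL, held at 37 °C, sampled at 0, 6, 12 and 24 h. […] Residual activity compared with untreated control.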

Test [19] relates to Escherichia coli. Nature of the test: Antibacterial activity against Escherichia coli ATCC 25922 in presence of 100% serum after 12 hrs by broth microdilution method. Particulars: ATCC 25922, 12 h. In short, it runs like this: as §4
In test [20] the test system is Escherichia coli. Nature of the test: Antibacterial activity against Escherichia coli ATCC 25922 in presence of 100% serum after 6 hrs by broth microdilution method. The settings on record: ATCC 25922, 6 h. In short, it runs like this: as §4
For test [21], the system named is Escherichia coli. As to the kind of experiment: Antibacterial activity against Escherichia coli ATCC 25922 in presence of 100% serum after 24 hrs by broth microdilution method. The settings on record: ATCC 25922, 24 h. In short, it runs like this: as §4
Test [22] concerns Staphylococcus aureus. Nature of the test: Antibiofilm activity against methicillin-resistant Staphylococcus aureus LAC established catheter-associated biofilm model at 20 times MIC after 72 hrs relative to control.

The structures appear in SMILES notation. ≈ marks a conversion by molar mass, not a printed value. Calls of active or inactive are those of the source. No cut-off for these calls is given here. Non-standard residues stand in square brackets, D forms with d. Residues, ends and D or L forms follow the SMILES beside them. *: point of attachment. Heptanoyl = CCCCCCC(=O)*; Octanoyl = CCCCCCCC(=O)*; Dab = NCC[C@H](N)C(=O)O

Take `CCCCCCC(=O)N[C@@H](CCN)C(=O)N[C@H](C(=O)N[C@@H](CCN)C(=O)N[C@H](Cc1ccccc1)C(=O)N[C@@H](CC(C)C)C(=O)N[C@@H](CCN)C(=O)N[C@H](CC(C)C)C(=O)N[C@@H](CC(C)C)C(=O)N[C@@H](CO)C(N)=O)[C@@H](C)CC` (Heptanoyl-[Dab]I[Dab][dF]L[Dab][dL]LS-NH2): the MBC in the test on Pseudomonas aeruginosa [1] was 8 to 16 µg/mL (≈ 7.17 to 14.3 µM); with Acinetobacter baumannii [4] it was 16 µg/mL (≈ 14.3 µM); with Enterococcus faecium [6] it was 16 µg/mL (≈ 14.3 µM); with Staphylococcus aureus [7], 16 to 32 µg/mL (≈ 14.3 to 28.7 µM); in the test with Klebsiella pneumoniae [8], 8 µg/mL (≈ 7.17 µM); in the test with Staphylococcus aureus [13], 16 to 32 µg/mL (≈ 14.3 to 28.7 µM). Further, the MBC in the test on Escherichia coli [15] was found to be 16 µg/mL (≈ 14.3 µM). Also, the minimum inhibitory concentration (MIC) (as a rule, the least concentration at which growth counts as inhibited) was 8 to 16 µg/mL (≈ 7.17 to 14.3 µM) with Acinetobacter baumannii [2]; 16 µg/mL (≈ 14.3 µM) with Staphylococcus aureus [3]; 16 µg/mL with Escherichia coli [5]; 4 µg/mL (≈ 3.58 µM) against Klebsiella pneumoniae [9]; 32 µg/mL in the test with Staphylococcus aureus [10]; 8 to 16 µg/mL (≈ 7.17 to 14.3 µM) against Enterococcus faecium [11]. Moreover, the results for the MIC in the test on Escherichia coli [12], against Pseudomonas aeruginosa [14] and in the test with Staphylococcus aureus [16] were 1 to 4 µg/mL (≈ 0.896 to 3.58 µM), 2 to 4 µg/mL (≈ 1.79 to 3.58 µM) and 16 to 32 µg/mL (≈ 14.3 to 28.7 µM), respectively.

Consider `CCCCCCCC(=O)N[C@@H](CCN)C(=O)N[C@H](C(=O)N[C@@H](CCN)C(=O)N[C@H](Cc1ccccc1)C(=O)N[C@@H](CC(C)C)C(=O)N[C@@H](CCN)C(=O)N[C@@H](C(=O)N[C@@H](CC(C)C)C(=O)N[C@@H](CO)C(N)=O)C(C)C)[C@@H](C)CC` (Octanoyl-[Dab]I[Dab][dF]L[Dab][dV]LS-NH2), for which the outcome in the test on Pseudomonas aeruginosa [17] was inactive. Moreover, the MBC in the test with Pseudomonas aeruginosa [1] was 8 to 16 µg/mL (≈ 7.17 to 14.3 µM); with Acinetobacter baumannii [4], 16 to 32 µg/mL (≈ 14.3 to 28.7 µM); in the test on Enterococcus faecium [6], 16 to 32 µg/mL (≈ 14.3 to 28.7 µM); with Staphylococcus aureus [7] it was 8 to 32 µg/mL (≈ 7.17 to 28.7 µM); in the test on Klebsiella pneumoniae [8], 8 to 16 µg/mL (≈ 7.17 to 14.3 µM); in the test with Staphylococcus aureus [13], 16 µg/mL (≈ 14.3 µM). In addition, the MBC in the test with Escherichia coli [15] came out at 16 µg/mL (≈ 14.3 µM). For the same compound, the MIC was 16 µg/mL (≈ 14.3 µM) in the test on Acinetobacter baumannii [2]; 8 to 16 µg/mL (≈ 7.17 to 14.3 µM) against Staphylococcus aureus [3]; 8 µg/mL with Escherichia coli [18]; 8 µg/mL with Escherichia coli [5]; 8 to 16 µg/mL (≈ 7.17 to 14.3 µM) against Klebsiella pneumoniae [9]; 16 to 32 µg/mL in the test on Staphylococcus aureus [10]. Besides, the minimum inhibitory concentration (MIC) with Enterococcus faecium [11] was 16 µg/mL (≈ 14.3 µM); with Escherichia coli [19], 8 µg/mL; against Escherichia coli [12], 2 to 4 µg/mL (≈ 1.79 to 3.58 µM); in the test with Escherichia coli [20] it was 8 µg/mL; with Pseudomonas aeruginosa [14], 2 µg/mL (≈ 1.79 µM); against Staphylococcus aureus [16], 8 to 16 µg/mL (≈ 7.17 to 14.3 µM). Besides, in the test with Escherichia coli [21], the MIC worked out at 8 µg/mL.

In turn, `CCCCCCCCCC(=O)N[C@@H](Cc1c[nH]c2ccccc12)C(=O)N[C@@H](CC(N)=O)C(=O)N[C@@H](CC(=O)O)C(=O)N[C@@H]1C(=O)NCC(=O)N[C@@H](CCCN)C(=O)N[C@@H](CC(=O)O)C(=O)N[C@H](C)C(=O)N[C@@H](CC(=O)O)C(=O)NCC(=O)N[C@H](CO)C(=O)N[C@@H]([C@H](C)CC(=O)O)C(=O)N[C@@H](CC(=O)c2ccccc2N)C(=O)O[C@@H]1C` [DAPTOMYCIN] returned an Activity in the test with Staphylococcus aureus [22] of 17%.
